Rpn11 inh – inhibitors of human proteasome Rpn11; O00487; human 26S proteasome, Ub4-pepOG fluorescence polarization; 20S core pre-blocked with epoxomicin; inhibition, % at 20 µM; actives 0.59% (n = 360,000); AID 588493;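 active means inhibition at 20 µM, scaled to each plate's controls, above about 33%, limit read from the data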
IDE cell inh – inhibitors of human insulin-degrading enzyme in cells; P14735; HEK cells, FAbetaB cleavage, fluorescence polarization; inhibition, % at 5.59 µM; actives 0.41% (n = 320,000);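 active means percent inhibition above the average of all tested compounds plus 3 SD, set per screening campaign, cut at about 16% in these data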;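 further: IDE supplied by intact live HEK cells; FP after avidin binding of uncleaved biotin substrate so inhibition keeps polarization high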
IDE act – IDE (human) activation, cell-based | P14735 | HEK cells, FAbeta-B cleavage, fluorescence polarization; 0% vehicle, 100% cell-free pure enzyme wells | activation, % at 5.96 µM | actives 0.073% (n = 340,000) | AID 493087;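 active means activation above the mean of all tested compounds plus 3 SD, set per screening campaign, cut at about 17% in these data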
CSN deneddyl inh – inhibitors of human CSN-mediated cullin deneddylation | Q92905 | Purified CSN, SCF-Nedd8-OG deneddylation, fluorescence polarization | inhibition, % at 12.5 µM | actives 0.38% (n = 360,000) | AID 651999;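 active means pattern-corrected inhibition above about 35%, with an unprinted fluorescence ratio check between 0.5 and 1.5, limit read from the data, passing the limit was not always enough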
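Material: purified human Csn5 enzyme expressed in HEK293T cells / Medium: Tris buffer pH 7.5, NaCl, DTT, Tween-20, trehalose, ovalbumin / Compound dosing: 12.5 µM single point / Schedule: 90 min incubation of compound, enzyme and substrate at room temperature / Signal: fluorescence polarization of the substrate / Control set: no-enzyme wells high, enzyme-with-substrate wells low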
HNF4A DNA FP – change in binding of human HNF4 alpha to DNA. HNF4a-FITC DNA binding, fluorescence polarization, 1 h. activity change, % at 10 µM. actives 0.3% (n = 360,000). AID 1224865. P41235; in the data active means activity change above about 30%, passing the limit was not always enough
TPT1 inhibitor – inhibitors of Candida albicans tRNA 2'-phosphotransferase TPT1. recombinant caTPT1, FP RNA substrate dephosphorylation. inhibition, % at 5 µM. actives 0.81% (n = 300,000). AID 1962;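 active means inhibition above the mean of all tested compounds plus 3 SD, set per screening campaign, cut at about 24% in these data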
Rpn11 confirm – confirmation of human proteasome Rpn11 inhibitors; shares compounds with Rpn11 inh; purified human 26S proteasome, Ub4-pepOG fluorescence polarization; proteasome pretreated with epoxomicin; inhibition, % at 20 µM; actives 29% (n = 1,900)
MMP-2 counter – counter-screen for RPN11 inhibitors: inhibition of human MMP-2; AID 602330; recombinant MMP-2, FRET peptide cleavage fluorescence; shares compounds with Rpn11 inh; inhibition, % at 20 µM; actives 4% (n = 1,900);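 further: human MMP-2 activated beforehand with APMA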
Target sequence (P08253 whole entry, looked up): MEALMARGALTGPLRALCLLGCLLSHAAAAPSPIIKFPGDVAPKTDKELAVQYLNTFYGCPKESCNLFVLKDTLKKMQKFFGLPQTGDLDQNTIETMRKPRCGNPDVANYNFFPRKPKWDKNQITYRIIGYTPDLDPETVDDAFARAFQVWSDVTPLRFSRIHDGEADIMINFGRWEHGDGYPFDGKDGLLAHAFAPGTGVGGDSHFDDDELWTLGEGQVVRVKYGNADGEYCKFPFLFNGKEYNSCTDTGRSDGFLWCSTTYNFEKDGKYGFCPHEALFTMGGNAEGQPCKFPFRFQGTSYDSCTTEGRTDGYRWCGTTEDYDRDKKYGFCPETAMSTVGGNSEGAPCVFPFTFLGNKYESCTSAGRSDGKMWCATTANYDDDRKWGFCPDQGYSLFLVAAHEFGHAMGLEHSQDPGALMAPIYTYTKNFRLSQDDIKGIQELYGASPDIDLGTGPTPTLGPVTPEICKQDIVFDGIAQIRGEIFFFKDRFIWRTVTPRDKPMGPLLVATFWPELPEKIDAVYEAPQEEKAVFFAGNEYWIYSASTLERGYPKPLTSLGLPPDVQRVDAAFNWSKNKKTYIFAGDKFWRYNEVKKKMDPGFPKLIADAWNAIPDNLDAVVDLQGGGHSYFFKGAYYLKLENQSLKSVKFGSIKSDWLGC
Thrombin FP – blocks bovine thrombin, flagging nonselective RPN11 hits; shares compounds with Rpn11 inh; bovine thrombin cleavage of Ub4-pepOG, fluorescence polarization; inhibition, % at 20 µM; actives 13% (n = 1,900); AID 602333;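 active means mean inhibition at least 40% at 20 µM, or signal 3 deviations below plate average, so some actives read negative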
Numbers stand for hits; . = inactive; / = no result given; + = active, no number. Only some compounds are listed: those with a hit (about 1.7% of all), similar ones and a draw of the others. Unless noted, no stated cut-off is given here; in the data, active means inhibition above about 40%; inactive means the rest.

SMILES	Rpn11 inh	IDE cell inh	IDE act	CSN deneddyl inh	HNF4A DNA FP	TPT1 inhibitor	Rpn11 confirm	MMP-2 counter	Thrombin FP
CCn1c(=S)[nH]c2c(=O)n(C)c(=O)n(C)c21	.	/	.	.	.	/	/	/	/
Cc1cc(=O)[nH]c2cc(O)ccc12	.	.	.	.	.	.	/	/	/
O=C(NCc1cccc(C(F)(F)F)c1)c1[nH]c(C(F)(F)F)nc1-c1ccccc1	.	/	/	.	.	/	/	/	/
Cc1cccc(C)c1NC(=O)C(c1cccc2ccccc12)n1c(=O)c(-c2cc3ccccc3[nH]2)nc2ccccc21 (stereo not given)	/	/	/	.	.	/	/	/	/
O=C(N=NC(=O)c1ccco1)c1ccc2c(O)n(N3C(=O)c4ccccc4C3=O)c(O)c2c1	48	.	.	.	.	.	.	.	.
CCc1ccc(-n2cccc2/C=C2/C(=N)N3C(=NC2=O)SN=C3S(C)(=O)=O)cc1	60	.	.	.	.	.	64	.	45
Cc1nc(NC(=O)/C=C/c2ccccc2)sc1C(=O)Nc1ccccc1Cl	40	.	.	.	.	.	.	.	.
CC(=O)Oc1cccc(/C=C2\C=C(c3ccc(C)cc3)OC2=O)c1	.	.	.	.	.	.	/	/	/
CCOC(=O)c1sc(Nc2ccc(C)cc2C)nc1C	36	.	.	.	.	.	.	.	.
CCN(CC)Cc1c(C(=O)N/N=C/c2ccncc2)nnn1-c1nonc1N	+	.	.	.	50	.	.	.	.
O=[N+]([O-])c1ccc(NN=Cc2cccc([N+](=O)[O-])c2)cc1	.	/	.	.	.	/	/	/	/
Fc1ccc(N2CCN(C3=Nc4cccc5cccc3c45)CC2)cc1	42	.	.	.	.	.	.	.	.
Cc1ccc([C@H]2C[C@H](O)[C@@H](n3cc(C4CC4)nn3)CN2Cc2cccs2)cc1	.	/	/	.	.	/	/	/	/
COC(=O)C1(C(=O)OC)C2CCCCC2N(S(=O)(=O)c2ccc(C)cc2)[C@@H]1CC(C)=O (stereo not given in full)	/	/	/	.	.	/	/	/	/
C=C1c2nc3ccccc3n2C=C(c2ccc(C)cc2)N1c1ccccc1	.	/	.	.	.	/	/	/	/
O=C1NC(=S)N(C(=O)c2ccc(F)cc2)/C1=C/c1cccnc1	.	.	/	.	.	.	/	/	/
O=C(Nc1ccccc1-c1nc2ccccc2s1)C1=COCCO1	62	.	.	.	.	.	.	.	.
CCCCCCCCCC(=O)O	.	.	.	.	.	/	/	/	/
COC(=O)c1sccc1NC(=O)c1ccncc1	48	.	.	.	.	.	.	.	.
CCN(CC)c1ccc(/C=N/NC(=O)c2cccc(S(=O)(=O)Nc3ccccc3OC)c2)cc1	50	.	.	.	.	.	57	.	.
COc1cccc(/C=N/NC(=O)c2cccc3ccccc23)c1OC	32	.	.	.	.	.	.	.	.
O=C(Nc1ccc(N2CCN(c3ncccc3C(F)(F)F)CC2)nc1)c1cccs1	.	.	.	.	.	.	/	/	/
Cc1ccc(C(=O)Nc2nnc([C@H]3C[C@H](O)[C@@H](CO)O3)s2)cc1	.	/	/	.	.	/	/	/	/
CC(C)NC(=O)C1(C)CN(S(C)(=O)=O)CC(=O)N1Cc1cccs1 (stereo not given)	/	/	/	.	.	/	/	/	/
Cc1ccc(C(=O)Nc2ccc(C(=O)N/N=C/c3cccnc3)cc2)cc1	57	.	.	.	.	.	49	.	.
SMILES	Rpn11 inh	IDE cell inh	IDE act	CSN deneddyl inh	HNF4A DNA FP	TPT1 inhibitor	Rpn11 confirm	MMP-2 counter	Thrombin FP
Cc1cc(C)cc(-n2cccc2/C=C2/C(=N)N3C(=NC2=O)SN=C3S(C)(=O)=O)c1	51	.	.	.	.	.	53	.	.
O=C(NCC1CCCO1)C(c1cccs1)N(Cc1cccs1)C(=O)c1ccc(-c2ccccc2)[nH]1 (stereo not given)	52	.	.	.	.	.	.	.	.
O=S(=O)(Nc1ccc(N2CCCCC2)cc1)c1cccs1	.	.	.	.	.	.	/	/	/
O=C(Cc1cccs1)N1CCC(c2nc3c(nnn3Cc3ccccc3)c(=O)[nH]2)CC1	53	.	.	.	.	.	.	.	.
Cc1ccc(C)c(OCCn2cc(/C=C(/C#N)C(=O)NCC3CCCO3)c3ccccc32)c1 (stereo not given)	100	.	.	.	.	.	72	.	.
O=C(N/N=C\c1ccc(-c2ccc([N+](=O)[O-])cc2)o1)C1COc2ccccc2O1 (stereo not given)	39	.	.	.	.	.	46	.	.
CCC(C)NC(=O)C1c2cc(OC)c(OC)cc2C(=O)N(C)C1c1cccs1 (stereo not given)	158	.	.	.	.	.	.	.	.
CCOC(=O)CCC(=O)N1CCOCCN(C(=O)CCC(=O)OCC)CCOCC1	47	.	.	.	.	.	.	.	.
Cc1nnc(SCC(=O)N2N=C(c3ccc(Cl)cc3)CC2c2ccco2)[nH]c1=O (stereo not given)	74	.	.	.	.	.	.	.	.
NC(=O)c1cccc(-c2ccnc3c2CC(C(=O)Nc2cccc(Oc4ccccc4)c2)O3)c1 (stereo not given)	.	/	/	.	.	/	/	/	/
NC(=O)[C@@H]1[C@@H]2C(=O)N(c3ccc(F)cc3)C(=O)[C@@H]2[C@H]2C=Cc3ccccc3N21	.	.	/	.	.	.	/	/	/
O=c1nc(Nc2ccc(Br)cc2)sc2ccc([N+](=O)[O-])cc12	44	.	.	46	.	.	.	.	.
CC(=O)Nc1nc2cc([N+](=O)[O-])ccc2s1	.	.	.	.	.	/	/	/	/
COCCNC(=O)C1(C)CCCN(Cc2ccc3ccccc3c2Br)C1 (stereo not given)	.	/	/	.	.	/	/	/	/
C/C(C/C(C)=C1/SC(=S)NC1=O)=C1\SC(=S)NC1=O	76	/	.	.	.	/	41	.	.
C#CCOCCOCCOCCNc1nc(N2CCN(C(=O)CCCCCCCCCCNC(=O)[C@H]([C@@H](C)CC)n3cc(CCCCN=C(N)N)nn3)CC2)nc(N2CCN(C(=O)CCCCCCCCCCNC(=O)[C@H]([C@@H](C)CC)n3cc(CCCCN=C(N)N)nn3)CC2)n1	/	.	/	/	/	.	/	/	/
COc1ccc2[nH]cc(CCNC(=O)c3ccccc3Cl)c2c1	59	.	.	.	.	.	.	.	.
CCN1C[C@@H]2[C@@H]3C(=O)N(Cc4ccccc4)C(=O)[C@@H]3[C@](Cc3ccccc3)(C1=O)N2C(=O)c1ccc(Br)cc1	.	/	.	.	.	/	/	/	/
CCc1ccccc1NC(=O)N1CCCC(CCC(=O)N(C)CCc2ccccn2)C1 (stereo not given)	36	.	.	.	.	.	.	.	.
CN(Cc1ccccc1)C(=O)[C@@H]1CCCN1C(=O)[C@@H]1CCCN1C(=O)c1cccc2ccccc12	/	/	/	.	.	/	/	/	/
CC(NC(=O)c1ccc(Cl)c(S(=O)(=O)NC2CC2)c1)c1ccco1 (stereo not given)	.	/	/	.	.	/	/	/	/

High-throughput results from PubChem.
